From ChEMBL document CHEMBL1147083, “High-throughput synergy screening identifies microbial metabolites as combination agents for the treatment of fungal infections” (Proc Natl Acad Sci U S A, 2007)

Key:
Candida parapsilosis [1] = experiment: Antifungal activity against Candida parapsilosis infected cyclophosphamide-immunocompromized Crl:CD1(ICR) mouse assessed as fungal density in kidney at 0.5 mg/kg, po for 5 days measured on day 12; format: functional
In short: (§1)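 Female specific-pathogen-free ICR (Crl:CD-1) mice, ≈20–22 g, made neutropenic with cyclophosphamide 100 mg/kg i.p. once daily for 3 days. On day 3, infected i.p. with 1 × 10^4 C. parapsilosis ATCC 22019 blastospores. Oral gavage dosing began 6 h postinfection, then once daily for 5 days; placebo was 0.1 ml saline. Left kidney or lungs homogenized in 0.9% saline and plated on Sabouraud dextrose agar, 48 h at 35°C. Result is log10 cfu/g (n = 5).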

Candida parapsilosis [2] = experiment: Antifungal activity against Candida parapsilosis infected cyclophosphamide-immunocompromized Crl:CD1(ICR) mouse assessed as fungal density in lung at 0.5 mg/kg, po for 5 days measured on day 12; format: functional; in short: as §1
Candida parapsilosis [3] = experiment: Antifungal activity against Candida parapsilosis infected cyclophosphamide-immunocompromized Crl:CD1(ICR) mouse assessed as survival at 0.5 mg/kg, po for 5 days; format: functional
In short: (§2)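 Female ICR (Crl:CD-1) mice on cyclophosphamide 100 mg/kg i.p. daily for 3 days, then infected i.p. on day 3 with 1 × 10^4 C. parapsilosis ATCC 22019 blastospores. Oral gavage dosing started 6 h postinfection and continued once daily for 5 days, with saline placebo. Mice observed thrice daily for […]. Moribund animals were killed and counted as dying the next day. Mean survival time compared to controls by one-way ANOVA and Kaplan–Meier.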

Candida parapsilosis [4] = experiment: Antifungal activity against Candida parapsilosis infected cyclophosphamide-immunocompromized Crl:CD1(ICR) mouse assessed as fungal density in brain at 0.5 mg/kg, po for 5 days measured on day 12; format: functional
Candida parapsilosis [5] = experiment: Antifungal activity against Candida parapsilosis infected cyclophosphamide-immunocompromized Crl:CD1(ICR) mouse assessed as survival at 10 mg/kg, po for 5 days; format: functional; in short: as §2
Candida parapsilosis [6] = experiment: Antifungal activity against Candida parapsilosis infected cyclophosphamide-immunocompromized Crl:CD1(ICR) mouse assessed as fungal density in kidney at 0.5 mg/kg, po for 5 days measured on day 12 in presence beauvericin; format: functional; in short: as §1
HepG2 [7] = experiment: Toxicity against human HepG2 cells at 6.25 ug/ml in presence of merine microbial F10104 extract; format: cell-based
Candida parapsilosis [8] = experiment: Antifungal activity against Candida parapsilosis infected cyclophosphamide-immunocompromized Crl:CD1(ICR) mouse assessed as fungal density in lung at 10 mg/kg, po for 5 days measured on day 12; format: functional; in short: as §1
HepG2 [9] = experiment: Toxicity against human HepG2 cells at 100 ug/ml; format: cell-based
Candida parapsilosis [10] = experiment: Antifungal activity against Candida parapsilosis infected cyclophosphamide-immunocompromized Crl:CD1(ICR) mouse assessed as survival at 0.5 mg/kg, po for 5 days in presence of beauvericin; format: functional; in short: as §2
Candida parapsilosis [11] = experiment: Antifungal activity against Candida parapsilosis infected cyclophosphamide-immunocompromized Crl:CD1(ICR) mouse assessed as fungal density in kidney at 50 mg/kg, po for 5 days measured on day 12; format: functional; in short: as §1
Candida parapsilosis [12] = experiment: Antifungal activity against Candida parapsilosis infected cyclophosphamide-immunocompromized Crl:CD1(ICR) mouse assessed as survival at 50 mg/kg, po for 5 days; format: functional; in short: as §2
Candida parapsilosis [13] = experiment: Antifungal activity against Candida parapsilosis infected cyclophosphamide-immunocompromized Crl:CD1(ICR) mouse assessed as fungal density in lung at 50 mg/kg, po for 5 days measured on day 12; format: functional; in short: as §1
HepG2 [14] = experiment: Toxicity against human HepG2 cells at 50 ug/ml; format: cell-based
Candida parapsilosis [15] = experiment: Antifungal activity against Candida parapsilosis infected cyclophosphamide-immunocompromized Crl:CD1(ICR) mouse assessed as fungal density in lung at 0.5 mg/kg, po for 5 days measured on day 12 in presence beauvericin; format: functional; in short: as §1
Candida parapsilosis [16] = experiment: Antifungal activity against Candida parapsilosis infected cyclophosphamide-immunocompromized Crl:CD1(ICR) mouse assessed as fungal density in kidney at 10 mg/kg, po for 5 days measured on day 12; format: functional; in short: as §1

Row | Structure (SMILES) | Log10 cfu (Candida parapsilosis [1]) | Log10 cfu (Candida parapsilosis [2]) | Survival (Candida parapsilosis [3]) | Log10 cfu (Candida parapsilosis [4]) | Survival (Candida parapsilosis [5]) | Log10 cfu (Candida parapsilosis [6]) | Activity (HepG2 [7]) | Log10 cfu (Candida parapsilosis [8]) | Activity (HepG2 [9]) | Survival (Candida parapsilosis [10]) | Log10 cfu (Candida parapsilosis [11]) | Survival (Candida parapsilosis [12]) | Log10 cfu (Candida parapsilosis [13]) | Activity (HepG2 [14]) | Log10 cfu (Candida parapsilosis [15]) | Log10 cfu (Candida parapsilosis [16])
1 | CC(C)[C@@H]1OC(=O)[C@@H](Cc2ccccc2)N(C)C(=O)[C@H](C(C)C)OC(=O)[C@@H](Cc2ccccc2)N(C)C(=O)[C@H](C(C)C)OC(=O)[C@@H](Cc2ccccc2)N(C)C1=O (single isomer, unassigned) [BEAUVERICIN] | 9.3 | 5.2 | 8.3 days | 3.2 | – | – | – | – | – | – | – | – | – | – | – | –
2 | CC(=O)N1CCN(c2ccc(OCC3COC(Cn4ccnc4)(c4ccc(Cl)cc4Cl)O3)cc2)CC1 (centres undefined) [KETOCONAZOLE] | 8.4 | 4.8 | 9.2 days | – | 14.2 days | 1.3 | Non-toxic | 3.5 | Toxic | >21 days | 5.5 | 19.4 days | 2.6 | Toxic | 1.2 | 7.6
